Measurements published in ChEMBL document CHEMBL3853295, “Design and synthesis of novel pyrazolo[1,5-a]pyrimidine derivatives bearing nitrogen mustard moiety and evaluation of their antitumor activity in vitro and in vivo” (Eur J Med Chem, 2016).
pIC50: −log10 of the molar value. The source made the active and inactive calls. The rule behind the calls is not given here.

How the values were obtained:
[1] = Antitumor activity against human HepG2 cells xenografted in nude mouse assessed as tumor growth inhibition at 10 mg/kg, ip administered every day for 15 times measured from day 12 to 26; format: functional; set-up: scale not given: the % may be the effect or the level left
How it was run: (§1)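 Female nude mice given 5 × 10^6 HepG-2 cells subcutaneously in the left flank. Randomized, n = 5 per group. Daily i.p. injection for 15 times, with saline as vehicle control. Tumor length and width recorded every other day; volume taken as 1/2·length·width² once tumors reached 130–160 mm3. Result is tumor growth inhibition versus the saline group.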

[2] = Antitumor activity against human HepG2 cells xenografted in nude mouse assessed as tumor growth inhibition at 20 mg/kg, ip administered every day for 15 times measured from day 12 to 26; format: functional; set-up: scale not given: the % may be the effect or the level left; how it was run: as §1
Mus musculus [3] = test: Toxicity in nude mouse xenografted with human HepG2 cells assessed as body weight change at 10 mg/kg, ip administered every day for 15 times measured from day 12 to 26; format: organism-based; settings: in vivo
How it was run: (§2)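 Same subcutaneous HepG-2 xenograft in female nude mice (5 × 10^6 cells, left flank). n = 5 per group, daily i.p. dosing for 15 times, saline control. Body weight of each mouse recorded every other day during therapy and followed after treatment stopped. Treated versus untreated compared by p value over days 12–26.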

Mus musculus [4] = test: Toxicity in nude mouse xenografted with human HepG2 cells assessed as body weight change at 20 mg/kg, ip administered every day for 15 times measured from day 12 to 26; format: organism-based; settings: in vivo; how it was run: as §2
[5] = Cytotoxicity against human SH-SY5Y cells after 72 hrs by MTT assay; format: functional, cell-based
How it was run: (§3)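 Cells cultured in DMEM or RPMI 1640 with 10% FBS. Seeded at about 2 × 10^3 per well and grown 24 h at 37 °C, 5% CO2. Compounds added at final 0.1–1000 uM for 72 h, 5 wells per concentration. MTT added for 4 h at 37 °C, then lysis overnight. Absorbance read at 570 nm against a 650 nm reference; IC50 calculated.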

[6] = Cytotoxicity against human HepG2 cells after 72 hrs by MTT assay; format: functional, cell-based; settings: HepG2, 72 h; how it was run: as §3
[7] = Cytotoxicity against human A549 cells after 72 hrs by MTT assay; format: functional, cell-based; settings: A549, 72 h; how it was run: as §3
[8] = Cytotoxicity against human MCF7 cells after 72 hrs by MTT assay; format: functional, cell-based; settings: MCF7, 72 h; how it was run: as §3
[9] = Cytotoxicity against human DU145 cells after 72 hrs by MTT assay; format: functional, cell-based; settings: DU-145, 72 h; how it was run: as §3
[10] = Cytotoxicity against human GES-1 cells assessed as reduction in cell viability after 72 hrs by MTT assay; format: toxicity, cell-based, GES1; how it was run: as §3
[11] = Cell cycle arrest in human HepG2 cells assessed as accumulation at G1 phase at 1 to 3 uM after 24 hrs by propidium iodide staining-based flow cytometric analysis; format: functional
How it was run: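 HepG2 cells exposed 24 h, then trypsinized, washed in ice-cold PBS and fixed in ice-cold 70% ethanol for at least 24 h. Resuspended in 0.4 mL PBS with RNase A (1 mg/ml stock) and PI (500 ug/ml stock) for 30 min at 4 °C in the dark. Cycle distribution (G1, S, G2/M percentages) read by flow cytometry.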

HepG2 [12] = test: Induction of apoptosis in human HepG2 cells assessed as viable cells at 2 uM after 24 hrs by Annexin V-FITC/propidium iodide staining based flow cytometric analysis analysis (reference value: 90.7 %); format: functional; settings: HepG2, 24 h, read-out: Activity
HepG2 [13] = test: Induction of apoptosis in human HepG2 cells assessed as early apoptotic cells at 2 uM after 24 hrs by Annexin V-FITC/propidium iodide staining based flow cytometric analysis analysis (reference value: 1.60 %); format: functional
HepG2 [14] = test: Induction of apoptosis in human HepG2 cells assessed as late apoptotic cells at 2 uM after 24 hrs by Annexin V-FITC/propidium iodide staining based flow cytometric analysis analysis (reference value: 5.93 %); format: functional
HepG2 [15] = test: Induction of apoptosis in human HepG2 cells assessed as necrotic cells at 2 uM after 24 hrs by Annexin V-FITC/propidium iodide staining based flow cytometric analysis analysis (reference value: 1.74 %); format: functional
HepG2 [16] = test: Induction of apoptosis in human HepG2 cells assessed as viable cells at 4 uM after 24 hrs by Annexin V-FITC/propidium iodide staining based flow cytometric analysis analysis (reference value: 90.7 %); format: functional; settings: HepG2, 24 h, read-out: Activity
HepG2 [17] = test: Induction of apoptosis in human HepG2 cells assessed as early apoptotic cells at 4 uM after 24 hrs by Annexin V-FITC/propidium iodide staining based flow cytometric analysis analysis (reference value: 1.60 %); format: functional
HepG2 [18] = test: Induction of apoptosis in human HepG2 cells assessed as late apoptotic cells at 4 uM after 24 hrs by Annexin V-FITC/propidium iodide staining based flow cytometric analysis analysis (reference value: 5.93 %); format: functional
HepG2 [19] = test: Induction of apoptosis in human HepG2 cells assessed as necrotic cells at 4 uM after 24 hrs by Annexin V-FITC/propidium iodide staining based flow cytometric analysis analysis (reference value: 1.74 %); format: functional
HepG2 [20] = test: Induction of apoptosis in human HepG2 cells assessed as viable cells at 6 uM after 24 hrs by Annexin V-FITC/propidium iodide staining based flow cytometric analysis analysis (reference value: 90.7 %); format: functional; settings: HepG2, 24 h, read-out: Activity
HepG2 [21] = test: Induction of apoptosis in human HepG2 cells assessed as early apoptotic cells at 6 uM after 24 hrs by Annexin V-FITC/propidium iodide staining based flow cytometric analysis analysis (reference value: 1.60 %); format: functional
HepG2 [22] = test: Induction of apoptosis in human HepG2 cells assessed as late apoptotic cells at 6 uM after 24 hrs by Annexin V-FITC/propidium iodide staining based flow cytometric analysis analysis (reference value: 5.93 %); format: functional
HepG2 [23] = test: Induction of apoptosis in human HepG2 cells assessed as necrotic cells at 6 uM after 24 hrs by Annexin V-FITC/propidium iodide staining based flow cytometric analysis analysis (reference value: 1.74 %); format: functional
Mus musculus [24] = test: Toxicity in nude mouse xenografted with human HepG2 cells assessed as body weight change at 10 and 20 mg/kg, ip administered every day for 15 days and measured treatment cessation; format: organism-based; settings: in vivo, 360 h; how it was run: as §2

Question: Which Activity [1] does the source give for `O=P1(N(CCCl)CCCl)NCCCO1` (stereo not drawn) [CYCLOPHOSPHAMIDE ANHYDROUS] here?
Answer: 42.11%

Question: What about the Activity [2] of the same compound?
Answer: 51.48%

Question: What about the Activity (Mus musculus [3]) of the same compound?
Answer: 7.04%

Question: And the Activity (Mus musculus [4])?
Answer: 10.63%

Question: With `N#Cc1cnn2c(Nc3ccc(N(CCCl)CCCl)cc3)cc(CN3CCC(N4CCCCC4)CC3)nc12` as the compound, how does the pIC50 [5] read?
Answer: 5.22

Question: And the pIC50 [6]?
Answer: 6.68

Question: And the pIC50 [7]?
Answer: 5.21

Question: What about the pIC50 [8] of the same compound?
Answer: 5.08

Question: What about the pIC50 [9] of the same compound?
Answer: 5.17

Question: And the IC50 at 72 h [10]?
Answer: 9.54 µM

Question: And the Activity [11]?
Answer: Active

Question: And the viability at 2 µM (HepG2 [12])?
Answer: 81.8%

Question: What about the Activity (HepG2 [13]) of the same compound?
Answer: 2.87%

Question: What about the Activity (HepG2 [14]) of the same compound?
Answer: 11.9%

Question: What about the Activity (HepG2 [15]) of the same compound?
Answer: 3.39%

Question: What about the viability at 4 µM (HepG2 [16]) of the same compound?
Answer: 73.2%

Question: And the Activity (HepG2 [17])?
Answer: 3.78%

Question: What about the Activity (HepG2 [18]) of the same compound?
Answer: 18%

Question: And the Activity (HepG2 [19])?
Answer: 5.08%

Question: And the viability at 6 µM (HepG2 [20])?
Answer: 57.3%

Question: And the Activity (HepG2 [21])?
Answer: 5.56%

Question: And the Activity (HepG2 [22])?
Answer: 29.5%

Question: And the Activity (HepG2 [23])?
Answer: 7.69%

Question: And the Activity [1]?
Answer: 43.88%

Question: And the Activity [2]?
Answer: 58.26%

Question: And the Activity (Mus musculus [3])?
Answer: 7.15%

Question: And the Activity (Mus musculus [4])?
Answer: 9.21%

Question: And the Activity (Mus musculus [24])?
Answer: Non-Toxic
